According to ChEMBL document CHEMBL1123811, “gem-Diphosphonate and gem-phosphonate-phosphate compounds with specific high density lipoprotein inducing activity” (1987):

Tests used:
Type in all cases: functional
Design in all cases: concentration or dose not given beside the values
[1] = organism: Rattus norvegicus; assay: Activity to induce the elevation of phospholipids of male Wistar rats
Procedure, shortened: (§1)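 Wistar rats on normal diet; groups were vehicle control, an internal-standard diphosphonate, and test compounds. Dosed daily for 4 days; diphosphonates were dissolved in water or suspended in 1% (carboxymethyl)cellulose, 4 mL/kg. On day 5, after overnight fast, rats were killed under ether. EDTA plasma was assayed enzymatically for HDL-C after heparin-CaCl2 precipitation of VLDL/LDL, phospholipids, triglycerides and α/β-cholesterol ratio. Results are given as % of control.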

[2] = organism: Rattus norvegicus; assay: Activity to induce the elevation of HDL(High Density Lipoproteins)-Cholesterol of male Wistar rats; procedure, shortened: as §1
[3] = organism: Rattus norvegicus; assay: Activity to induce the elevation of alpha/beta cholesterol ratio of male Wistar rats; procedure, shortened: as §1
[4] = organism: Rattus norvegicus; assay: Activity to induce the elevation of triglycerides of male Wistar rats; procedure, shortened: as §1

## COP(=O)(OC)C(O)(c1ccccc1)P(=O)(OC)OC
[1]
  Plasma phospholipids, % change versus control: 57%
[2]
  HDL-cholesterol change relative to control (%): 13%
[3]
  Percent change in alpha/beta cholesterol ratio versus control: 80%
[4]
  Percent change in plasma triglycerides versus control: 4%

## COP(=O)(OC)OC(c1ccc(C)cc1)P(=O)(OC)OC (stereo unspecified)
[1]
  Plasma phospholipids, % change versus control: -8%
[2]
  HDL-cholesterol change relative to control (%): 4%
[3]
  Percent change in alpha/beta cholesterol ratio versus control: 47%
[4]
  Percent change in plasma triglycerides versus control: -33%

## COP(=O)(OC)OC(c1cc(C)ccc1C)P(=O)(OC)OC (stereo unspecified)
[1]
  Plasma phospholipids, % change versus control: -16%
[2]
  HDL-cholesterol change relative to control (%): 10%
[3]
  Percent change in alpha/beta cholesterol ratio versus control: 15%
[4]
  Percent change in plasma triglycerides versus control: -3%

## COP(=O)(OC)OC(C(C)C)P(=O)(OC)OC (stereo unspecified)
[1]
  Plasma phospholipids, % change versus control: 7%
[2]
  HDL-cholesterol change relative to control (%): 15%
[3]
  Percent change in alpha/beta cholesterol ratio versus control: 38%
[4]
  Percent change in plasma triglycerides versus control: -26%

## COc1ccc(C(OP(=O)(OC)OC)P(=O)(OC)OC)cc1 (stereo unspecified)
[1]
  Plasma phospholipids, % change versus control: -3%
[2]
  HDL-cholesterol change relative to control (%): 0%
[3]
  Percent change in alpha/beta cholesterol ratio versus control: 2%
[4]
  Percent change in plasma triglycerides versus control: 41%

## COP(=O)(OC)OC(C1CCCCC1)P(=O)(OC)OC (stereo unspecified)
[1]
  Plasma phospholipids, % change versus control: 0%
[2]
  HDL-cholesterol change relative to control (%): 5%
[3]
  Percent change in alpha/beta cholesterol ratio versus control: -20%
[4]
  Percent change in plasma triglycerides versus control: -46%

## O=P(O)(O)C(Cc1ccc(Cl)cc1)P(=O)(O)O
[1]
  Plasma phospholipids, % change versus control: 0%
[3]
  Percent change in alpha/beta cholesterol ratio versus control: -40%
[4]
  Percent change in plasma triglycerides versus control: -146%

## CCCOP(=O)(OCCC)OC(c1ccc(Cl)cc1)P(=O)(OCCC)OCCC (stereo unspecified)
[1]
  Plasma phospholipids, % change versus control: 4%
[2]
  HDL-cholesterol change relative to control (%): -6%
[3]
  Percent change in alpha/beta cholesterol ratio versus control: 4%
[4]
  Percent change in plasma triglycerides versus control: -17%

## CCCCOP(=O)(OCCCC)C(Cc1ccc(Cl)cc1)P(=O)(OCCCC)OCCCC
[1]
  Plasma phospholipids, % change versus control: 6%
[2]
  HDL-cholesterol change relative to control (%): 0%
[3]
  Percent change in alpha/beta cholesterol ratio versus control: 2%
[4]
  Percent change in plasma triglycerides versus control: 1%

## CCOP(=O)(OCC)OC(c1ccc(Cl)cc1)P(=O)(OCC)OCC (stereo unspecified)
[1]
  Plasma phospholipids, % change versus control: 16%
[2]
  HDL-cholesterol change relative to control (%): 15%
[3]
  Percent change in alpha/beta cholesterol ratio versus control: -6%
[4]
  Percent change in plasma triglycerides versus control: 8%

## O=P(O)(O)C(Cc1ccccc1)P(=O)(O)O
[1]
  Plasma phospholipids, % change versus control: 3%
[2]
  HDL-cholesterol change relative to control (%): -8%
[3]
  Percent change in alpha/beta cholesterol ratio versus control: -10%
[4]
  Percent change in plasma triglycerides versus control: -11%

## COP(=O)(OC)OC(C(C)(C)c1ccc(Cl)cc1)P(=O)(OC)OC (stereo unspecified)
[1]
  Plasma phospholipids, % change versus control: 37%
[2]
  HDL-cholesterol change relative to control (%): 56%
[3]
  Percent change in alpha/beta cholesterol ratio versus control: 59%
[4]
  Percent change in plasma triglycerides versus control: -7%

## COP(=O)(OC)OC(c1ccc(-c2ccccc2)cc1)P(=O)(OC)OC (stereo unspecified)
[1]
  Plasma phospholipids, % change versus control: 18%
[2]
  HDL-cholesterol change relative to control (%): 24%
[3]
  Percent change in alpha/beta cholesterol ratio versus control: 40%
[4]
  Percent change in plasma triglycerides versus control: 0%

## CCOP(=O)(OCC)C(CCCc1ccccc1)P(=O)(OCC)OCC
[1]
  Plasma phospholipids, % change versus control: 17%
[2]
  HDL-cholesterol change relative to control (%): 62%
[3]
  Percent change in alpha/beta cholesterol ratio versus control: 33%
[4]
  Percent change in plasma triglycerides versus control: 46%

## CCOP(=O)(OCC)C(CCOc1ccccc1)P(=O)(OCC)OCC
[1]
  Plasma phospholipids, % change versus control: 25%
[2]
  HDL-cholesterol change relative to control (%): 29%
[3]
  Percent change in alpha/beta cholesterol ratio versus control: 26%
[4]
  Percent change in plasma triglycerides versus control: -38%

## O=P(O)(O)C(CCc1ccccc1)P(=O)(O)O
[1]
  Plasma phospholipids, % change versus control: -16%
[2]
  HDL-cholesterol change relative to control (%): -24%
[3]
  Percent change in alpha/beta cholesterol ratio versus control: -27%
[4]
  Percent change in plasma triglycerides versus control: -17%

## COP(=O)(OC)OC(c1ccccc1Cl)P(=O)(OC)OC (stereo unspecified)
[1]
  Plasma phospholipids, % change versus control: 22%
[3]
  Percent change in alpha/beta cholesterol ratio versus control: 34%
[4]
  Percent change in plasma triglycerides versus control: -42%
